In ChEMBL document CHEMBL1268976, “Stereocontrolled facile synthesis and antimicrobial activity of oximes and oxime ethers of diversely substituted bispidines” (2010) one finds MIC90 data, which are given here for eleven compounds.

≈ marks a conversion by molar mass, not a printed value.

Common to all, as to format: functional
In assay [1] the test system is Bacillus subtilis. The experiment in a line: Antibacterial activity against Bacillus subtilis by broth microdilution method. Put shortly: (§1)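 In vitro broth microdilution following the NCCLS standard for bacteria (M7-A5). The test panel was Bacillus subtilis, Staphylococcus aureus, Klebsiella pneumoniae and Pseudomonas aeruginosa.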
The test system of assay [2] is Staphylococcus aureus. The experiment in a line: Antibacterial activity against Staphylococcus aureus by broth microdilution method. Put shortly:
as §1
In general terms: In broth dilution the organism is exposed to a series of concentrations in liquid medium.

Assay [3] concerns Klebsiella pneumoniae. Description: Antibacterial activity against Klebsiella pneumoniae by broth microdilution method. Summed up:
as §1

Assay [4] relates to Pseudomonas aeruginosa. The experiment in a line: Antibacterial activity against Pseudomonas aeruginosa by broth microdilution method. Summed up: as §1
The test system of assay [5] is Candida albicans. The experiment in a line: Antifungal activity against Candida albicans by broth microdilution method. Summed up: (§2)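 Fungal panel of Candida albicans, Candida parapsilosis, Aspergillus niger and Cryptococcus neoformans, tested in vitro by standard NCCLS broth microdilution. The yeast susceptibility reference cited is M27-A.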
In assay [6] the test system is Candida parapsilosis. Description: Antifungal activity against Candida parapsilosis by broth microdilution method. To be noted: Lodderomyces parapsilosis. Put shortly: as §2
The test system of assay [7] is Aspergillus niger. Description: Antifungal activity against Aspergillus niger by broth microdilution method. Summed up:
as §2

In assay [8] the test system is Cryptococcus neoformans. The experiment in a line: Antimicrobial activity against Cryptococcus neoformans by broth microdilution method. Put shortly: as §2

`ON=C1C2C(c3ccccc3F)NC(c3ccccc3F)C1C(c1ccccc1F)NC2c1ccccc1F` (stereo not given): the MIC90 (in general, an inhibitory concentration at the 90% level, which refers to growth in some studies and to a panel of isolates in others) in assay [1] is 64 µg/mL (≈ 120 µM); in assay [2] it was > 128 µg/mL; in assay [3], 32 µg/mL (≈ 60.2 µM); in assay [4] it was 16 µg/mL (≈ 30.1 µM); in assay [5] it was 32 µg/mL (≈ 60.2 µM); in assay [6] it was 64 µg/mL (≈ 120 µM). In addition, the MIC90 in assay [7] was 4 µg/mL (≈ 7.53 µM); in assay [8], > 128 µg/mL.
As to `CCOc1ccccc1C1NC(c2ccccc2OCC)C2C(=NOC)C1C(c1ccccc1OCC)NC2c1ccccc1OCC` (stereo not given), the MIC90 in assay [1] is > 128 µg/mL; in assay [2] it was > 128 µg/mL; in assay [3] it was > 128 µg/mL; in assay [4], 32 µg/mL (≈ 49.2 µM); in assay [5], > 128 µg/mL; in assay [6] it was 64 µg/mL (≈ 98.5 µM). Besides, the MIC90 in assay [7] and in assay [8] was 16 µg/mL (≈ 24.6 µM) each time.
For `CON=C1C2C(c3ccc(Cl)cc3)NC(c3ccc(Cl)cc3)C1C(c1ccc(Cl)cc1)NC2c1ccc(Cl)cc1` (stereo not given), the MIC90 in assay [1] is 128 µg/mL (≈ 209 µM); in assay [2] it was 32 µg/mL (≈ 52.3 µM); in assay [3], 4 µg/mL (≈ 6.54 µM); in assay [4] it was 8 µg/mL (≈ 13.1 µM); in assay [5] it was 4 µg/mL (≈ 6.54 µM); in assay [6] it was > 128 µg/mL. The MIC90 in assay [7] is 16 µg/mL (≈ 26.2 µM); in assay [8], > 128 µg/mL.
With `CON=C1C2C(c3cccc(OC)c3)NC(c3cccc(OC)c3)C1C(c1cccc(OC)c1)NC2c1cccc(OC)c1` (stereo not given), the MIC90 was > 128 µg/mL in assay [1]; 128 µg/mL (≈ 216 µM) in assay [2]; > 128 µg/mL in assay [3]; 64 µg/mL (≈ 108 µM) in assay [4]; 128 µg/mL (≈ 216 µM) in assay [5]; > 128 µg/mL in assay [6]. Also, the MIC90 in assay [7] came out at 16 µg/mL (≈ 26.9 µM); in assay [8], 128 µg/mL (≈ 216 µM).
As for `COc1ccc(C2NC(c3ccc(OC)cc3)C3C(=NO)C2C(c2ccc(OC)cc2)NC3c2ccc(OC)cc2)cc1` (stereo not given), the MIC90 in assay [1] was > 128 µg/mL; in assay [2], 64 µg/mL (≈ 110 µM); in assay [3], 64 µg/mL (≈ 110 µM); in assay [4] it was 16 µg/mL (≈ 27.6 µM); in assay [5] it was > 128 µg/mL; in assay [6], 64 µg/mL (≈ 110 µM). The MIC90 in assay [7] was 16 µg/mL (≈ 27.6 µM); in assay [8], 64 µg/mL (≈ 110 µM).
With `CSc1ccc(C2NC(c3ccc(SC)cc3)C3C(=NO)C2C(c2ccc(SC)cc2)NC3c2ccc(SC)cc2)cc1` (stereo not given), the MIC90 in assay [1] is > 128 µg/mL; in assay [2], > 128 µg/mL; in assay [3], 32 µg/mL (≈ 49.7 µM); in assay [4] it was 16 µg/mL (≈ 24.8 µM); in assay [5], 32 µg/mL (≈ 49.7 µM); in assay [6] it was 32 µg/mL (≈ 49.7 µM). For the same compound, the results for the MIC90 in assay [7] and in assay [8] were 16 µg/mL (≈ 24.8 µM) and 32 µg/mL (≈ 49.7 µM), respectively.
`ON=C1C2C(c3ccc(OCc4ccccc4)cc3)NC(c3ccc(OCc4ccccc4)cc3)C1C(c1ccc(OCc3ccccc3)cc1)NC2c1ccc(OCc2ccccc2)cc1` (stereo not given): the MIC90 in assay [1], in assay [2], in assay [3], in assay [4], in assay [5] and in assay [6] was > 128 µg/mL in each case. Also, the MIC90 is 128 µg/mL (≈ 145 µM) in assay [7] and > 128 µg/mL in assay [8].
Consider `CCOc1ccccc1C1NC(c2ccccc2OCC)C2C(=NO)C1C(c1ccccc1OCC)NC2c1ccccc1OCC` (stereo not given), for which the MIC90 in assay [1] was > 128 µg/mL; in assay [2], > 128 µg/mL; in assay [3], 64 µg/mL (≈ 101 µM); in assay [4], 32 µg/mL (≈ 50.3 µM); in assay [5], > 128 µg/mL; in assay [6], > 128 µg/mL. Further, the values for the MIC90 in assay [7] and in assay [8] were 32 µg/mL (≈ 50.3 µM) and 64 µg/mL (≈ 101 µM), respectively.
For `CON=C1C2C(c3ccc(F)cc3)NC(c3ccc(F)cc3)C1C(c1ccc(F)cc1)NC2c1ccc(F)cc1` (stereo not given), the MIC90 in assay [1] was 64 µg/mL (≈ 117 µM); in assay [2], 8 µg/mL (≈ 14.7 µM); in assay [3], 16 µg/mL (≈ 29.3 µM); in assay [4], 4 µg/mL (≈ 7.33 µM); in assay [5], 2 µg/mL (≈ 3.67 µM); in assay [6], > 128 µg/mL. Moreover, the MIC90 in assay [7] was 2 µg/mL (≈ 3.67 µM); in assay [8], 32 µg/mL (≈ 58.7 µM).
GENTAMICIN: the MIC90 in assay [1] was 16 µg/mL; in assay [2] it was 4 µg/mL; in assay [3] it was 2 µg/mL; in assay [4] it was 16 µg/mL.
Consider `OC(Cn1cncn1)(Cn1cncn1)c1ccc(F)cc1F` [FLUCONAZOLE], for which the MIC90 in assay [5] amounted to 1 µg/mL (≈ 3.27 µM); in assay [6], 2 µg/mL (≈ 6.53 µM); in assay [7], 4 µg/mL (≈ 13.1 µM); in assay [8], 2 µg/mL (≈ 6.53 µM).
